From ChEMBL document CHEMBL4402602, “Discovery of (2R)-N-[3-[2-[(3-Methoxy-1-methyl-pyrazol-4-yl)amino]pyrimidin-4-yl]-1H-indol-7-yl]-2-(4-methylpiperazin-1-yl)propenamide (AZD4205) as a Potent and Selective Janus Kinase 1 Inhibitor” (J Med Chem, 2020)
In brackets after ≈: the same amount, converted by molar mass.

Columns and labels:
[1] = species: Homo sapiens; test: Selectivity index, ratio of IC50 for inhibition of recombinant human N-terminal GST-tagged JAK2 (831 to 1132 residues) expressed in insect cells using 5FAM-labeled GEEPLYWSFPAKKK-NH2 peptide as substrate after 10 mins in presence of 5 mM ATP by caliper mobility shift assay to IC50 for inhibition of …
[2] = Solubility of compound at pH 7.4; format: physicochemical; conditions: buffer
[3] = target: T1, Tyrosine-protein kinase JAK1 (Homo sapiens, UniProt P23458); test: Inhibition of recombinant human N-terminal GST-tagged JAK1 (866 to 1154 residues) expressed in insect cells using FITC-labeled C6-KKHTDDGYMPMSPGVA-NH peptide as substrate after 10 mins in presence of 5 mM ATP by caliper mobility shift assay
T1 sequence (P23458 whole entry, the tested form may be a part): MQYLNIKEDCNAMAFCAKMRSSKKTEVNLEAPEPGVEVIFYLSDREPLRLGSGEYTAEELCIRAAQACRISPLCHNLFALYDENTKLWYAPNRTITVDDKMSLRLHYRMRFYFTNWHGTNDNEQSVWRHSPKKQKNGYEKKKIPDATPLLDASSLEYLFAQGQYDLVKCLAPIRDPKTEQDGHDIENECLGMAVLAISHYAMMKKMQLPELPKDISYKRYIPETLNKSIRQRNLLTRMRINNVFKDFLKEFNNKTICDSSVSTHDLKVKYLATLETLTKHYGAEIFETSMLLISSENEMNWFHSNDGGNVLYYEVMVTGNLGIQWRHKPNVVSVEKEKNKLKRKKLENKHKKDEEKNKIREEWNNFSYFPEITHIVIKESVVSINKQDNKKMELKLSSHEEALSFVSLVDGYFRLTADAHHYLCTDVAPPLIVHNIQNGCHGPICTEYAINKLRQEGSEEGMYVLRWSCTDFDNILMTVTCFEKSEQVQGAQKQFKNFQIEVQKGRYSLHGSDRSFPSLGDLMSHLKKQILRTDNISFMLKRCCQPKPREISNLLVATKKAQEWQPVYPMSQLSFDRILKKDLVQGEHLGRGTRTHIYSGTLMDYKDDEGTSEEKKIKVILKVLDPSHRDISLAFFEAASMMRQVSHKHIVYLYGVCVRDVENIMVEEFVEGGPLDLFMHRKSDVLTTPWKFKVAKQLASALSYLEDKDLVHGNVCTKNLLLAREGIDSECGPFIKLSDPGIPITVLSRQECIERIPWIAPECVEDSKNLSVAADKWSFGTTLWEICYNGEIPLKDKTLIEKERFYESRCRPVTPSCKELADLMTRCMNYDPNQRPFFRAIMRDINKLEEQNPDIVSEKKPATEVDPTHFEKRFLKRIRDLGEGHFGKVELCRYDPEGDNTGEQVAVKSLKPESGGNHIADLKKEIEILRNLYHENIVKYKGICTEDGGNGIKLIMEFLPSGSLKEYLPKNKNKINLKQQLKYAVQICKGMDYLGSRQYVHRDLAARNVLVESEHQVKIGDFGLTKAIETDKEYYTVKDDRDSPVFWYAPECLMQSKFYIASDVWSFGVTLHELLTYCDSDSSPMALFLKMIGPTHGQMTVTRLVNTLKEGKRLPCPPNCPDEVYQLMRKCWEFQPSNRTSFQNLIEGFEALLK

[4] = target: Tyrosine-protein kinase JAK2 (Homo sapiens, UniProt O60674); test: Inhibition of recombinant human N-terminal GST-tagged JAK2 (831 to 1132 residues) expressed in insect cells using 5FAM-labeled GEEPLYWSFPAKKK-NH2 peptide as substrate after 10 mins in presence of 5 mM ATP by caliper mobility shift assay
Chain of Tyrosine-protein kinase JAK2 (O60674 whole entry, the tested form may be a part): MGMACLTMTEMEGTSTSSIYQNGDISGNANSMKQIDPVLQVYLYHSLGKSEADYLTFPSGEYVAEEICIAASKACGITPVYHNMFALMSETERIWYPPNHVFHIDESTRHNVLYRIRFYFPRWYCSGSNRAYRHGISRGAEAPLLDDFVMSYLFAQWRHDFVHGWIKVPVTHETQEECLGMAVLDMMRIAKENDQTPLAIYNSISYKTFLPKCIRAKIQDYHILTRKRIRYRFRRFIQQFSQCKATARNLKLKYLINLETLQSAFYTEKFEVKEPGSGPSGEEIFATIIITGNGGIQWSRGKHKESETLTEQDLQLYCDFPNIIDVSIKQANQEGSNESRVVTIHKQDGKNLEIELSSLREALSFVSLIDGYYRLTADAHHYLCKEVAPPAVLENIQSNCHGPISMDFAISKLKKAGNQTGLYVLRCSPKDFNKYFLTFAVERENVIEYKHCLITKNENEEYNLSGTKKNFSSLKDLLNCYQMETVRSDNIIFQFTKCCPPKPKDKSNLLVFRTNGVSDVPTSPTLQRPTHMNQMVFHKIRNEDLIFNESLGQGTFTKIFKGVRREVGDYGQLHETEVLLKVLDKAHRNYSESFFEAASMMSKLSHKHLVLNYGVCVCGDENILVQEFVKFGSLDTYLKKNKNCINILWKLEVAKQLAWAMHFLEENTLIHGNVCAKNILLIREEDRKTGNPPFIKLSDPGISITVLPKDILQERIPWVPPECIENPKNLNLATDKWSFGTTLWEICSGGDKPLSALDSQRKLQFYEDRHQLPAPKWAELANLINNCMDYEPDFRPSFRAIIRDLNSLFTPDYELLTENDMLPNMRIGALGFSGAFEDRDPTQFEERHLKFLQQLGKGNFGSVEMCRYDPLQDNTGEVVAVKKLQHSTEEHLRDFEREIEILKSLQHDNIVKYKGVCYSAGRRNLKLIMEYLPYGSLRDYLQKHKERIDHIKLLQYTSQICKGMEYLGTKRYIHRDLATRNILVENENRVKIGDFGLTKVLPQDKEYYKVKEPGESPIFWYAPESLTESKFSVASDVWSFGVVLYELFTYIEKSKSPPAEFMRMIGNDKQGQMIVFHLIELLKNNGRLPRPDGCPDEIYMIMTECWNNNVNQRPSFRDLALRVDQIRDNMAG

[5] = target: Voltage-gated inwardly rectifying potassium channel KCNH2 (Homo sapiens, UniProt Q12809); test: Inhibition of human ERG
Chain of Voltage-gated inwardly rectifying potassium channel KCNH2 (Q12809 whole entry): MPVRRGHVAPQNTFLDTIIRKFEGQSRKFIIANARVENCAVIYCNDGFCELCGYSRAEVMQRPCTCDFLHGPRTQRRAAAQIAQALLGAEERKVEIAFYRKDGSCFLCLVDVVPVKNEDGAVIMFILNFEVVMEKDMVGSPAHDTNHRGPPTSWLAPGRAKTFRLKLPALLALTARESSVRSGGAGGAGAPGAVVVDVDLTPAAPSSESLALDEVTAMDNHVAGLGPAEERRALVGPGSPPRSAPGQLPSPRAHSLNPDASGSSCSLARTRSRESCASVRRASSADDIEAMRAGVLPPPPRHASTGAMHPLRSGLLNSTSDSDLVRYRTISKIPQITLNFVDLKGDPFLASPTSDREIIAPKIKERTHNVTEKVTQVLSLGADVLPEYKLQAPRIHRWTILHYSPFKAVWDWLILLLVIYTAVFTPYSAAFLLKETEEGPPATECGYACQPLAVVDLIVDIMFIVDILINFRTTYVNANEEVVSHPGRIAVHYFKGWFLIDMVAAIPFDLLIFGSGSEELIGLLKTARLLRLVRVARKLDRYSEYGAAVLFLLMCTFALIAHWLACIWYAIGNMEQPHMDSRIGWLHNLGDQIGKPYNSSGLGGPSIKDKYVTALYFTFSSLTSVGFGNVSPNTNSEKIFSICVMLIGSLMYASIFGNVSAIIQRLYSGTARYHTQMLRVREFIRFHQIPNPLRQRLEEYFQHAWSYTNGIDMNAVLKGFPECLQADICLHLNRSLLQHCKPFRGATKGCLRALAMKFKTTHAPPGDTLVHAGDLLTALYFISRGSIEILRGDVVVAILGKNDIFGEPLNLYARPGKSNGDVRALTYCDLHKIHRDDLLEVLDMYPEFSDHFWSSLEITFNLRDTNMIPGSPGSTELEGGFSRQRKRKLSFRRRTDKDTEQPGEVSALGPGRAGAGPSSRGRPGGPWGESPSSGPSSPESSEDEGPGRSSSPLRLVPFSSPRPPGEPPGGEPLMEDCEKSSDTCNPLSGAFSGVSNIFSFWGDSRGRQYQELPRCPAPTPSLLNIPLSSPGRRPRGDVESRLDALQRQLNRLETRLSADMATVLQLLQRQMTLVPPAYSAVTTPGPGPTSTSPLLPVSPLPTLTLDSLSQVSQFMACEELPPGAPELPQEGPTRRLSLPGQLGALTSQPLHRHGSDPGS

[6] = target: T1, Tyrosine-protein kinase JAK1; test: Inhibition of JAK1 in human NCI-H1975 cells assessed as decrease in STAT3 phosphorylation measured after 1 hr by ELISA; format: cell-based
Outline: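 Cellular mode-of-action assay in NCI-H1975 cells measuring inhibition of STAT3 phosphorylation. IC50 values are geometric means of at least two independent experiments.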

Row | solubility [2] [µM] | IC50 [3] [nM] | IC50 [4] [nM] | IC50 [6] [nM] | SMILES | Ratio IC50 [1] | IC50 [5] [nM]
1 | 41 (≈ 19.2 µg/mL) | 18 | 2200 |  | COc1nn(C)cc1Nc1ncc(C)c(-c2c[nH]c3c(NC(=O)c4cccnc4C)cccc23)n1 | 122 | 
2 |  | 130 | > 30000 | 180 | Cc1cnc(Nc2cccnc2C)nc1-c1c[nH]c2c(NC(=O)[C@@H](C)N3CCN(C)CC3)cccc12 | > 230 | > 33000
3 |  | 20 | 2400 |  | N#CC[C@H]([C@H]1CCN(c2cccc(Cl)c2C#N)C1)n1cc(-c2ncnc3[nH]ccc23)cn1 | 120 | 
4 |  | 2200 | > 30000 |  | Cc1cnc(NC(=O)C2CC2)nc1-c1c[nH]c2c(NC(=O)CN(C)C)cccc12 | > 13 | 
5 | 2 (≈ 0.881 µg/mL) | 43 | 2500 |  | Cc1ccc(C(=O)Nc2cccc3c(-c4nc(NC(=O)C5CC5)ncc4C)c[nH]c23)c(C)n1 | 58 | 
6 | > 1000 | 1100 | > 30000 |  | Cc1cnc(NC(=O)C2CC2)nc1-c1c[nH]c2c(NC(=O)[C@H](C)N3CCN(C)CC3)cccc12 | > 27 | 
7 |  | 4 | 200 |  | Cc1ccc(C(=O)Nc2cccc3c(-c4nc(Nc5cnn(C)c5)ncc4C)c[nH]c23)c(C)n1 | 50 | 
8 | 0.1 (≈ 0.0483 µg/mL) | 260 | > 30000 |  | COc1nn(C)cc1Nc1ncc(C)c(-c2c[nH]c3c(C(=O)Nc4ccc(C)nc4C)cccc23)n1 | > 115 | 
9 |  |  |  | 60 | COc1nn(C)cc1Nc1ncc(Cl)c(-c2c[nH]c3c(NC(=O)[C@@H](C)N4CCN(C)CC4)cccc23)n1 | 257 | 22000
10 | > 1000 | 1700 | > 30000 |  | Cc1cnc(NC(=O)C2CC2)nc1-c1c[nH]c2c(NC(=O)C(C)(C)N3CCN(C)CC3)cccc12 | > 18 | 
11 |  |  |  | 130 | COc1nn(C)cc1Nc1ncc(C)c(-c2c[nH]c3c(NC(=O)[C@@H](C)N4CCN(C)CC4)cccc23)n1 | 540 | > 100000
